The experiment can be described thus: caspase activation in unprimed MEWO cells, dose response, counter-screen for A1 inhibitor project, cell-based, luminescence, dry powder, set 2 (AID 504354). The following applies: caspase-Glo luminescence, 3 h, at 16 µM, active compounds read high. The procedure, abridged: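 System: unprimed MEWO cell line expressing A1; Amount: 2500 cells/well; Medium: RPMI-1640 plus 10% FBS; Doses: pin-transferred compound; Schedule: 3 h compound treatment at 37 °C, 1 h reagent at RT; Detection: CaspaseGlo luminescence, reagent mixed 1:1 with 50 mM HEPES; Read-out basis: caspase activity from luminescent signal.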

The values that follow come from PubChem BioAssay AID504354 (Broad Institute, 2011).

A number with no mark means an inactive call.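 The calls were made as follows: active = curve reaches 10% of the strong reference activator's caspase signal at or below the top valid tested dose; inactive = signal moves in the opposite direction, or the rest.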

`C/C1=C/C(=O)O[C@@H]2C[C@@H](CC[C@H](C)/C=C\CC1)O[C@@](O)(C1CSC(=O)N1)C2` (stereo partly specified): the caspase activation is 2.23%.
